According to article PMC2910240 (Neuroscience letters, 2010):
Read-outs that look alike come from different tables or passages of the source.

Legend:
[1] = target: human cloned 5-HT7 receptor; settings: cited from earlier work
[2] = target: human cloned 5-HT1A; settings: cited from earlier work
[3] = target: h5-HT1B (Homo sapiens, UniProt P28222); assay: Competition radioligand binding; settings: 0.29 nM [3H]GR125743; mean ± S.E.M.
[4] = target: 5-HT7 receptor; settings: cited from earlier work
[5] = tested on: mice; assay: Observation of visible adverse effects in mice; format: in vivo, mouse; settings: i.p. doses of the body temperature study
[6] = target: h5-ht1E (Homo sapiens, UniProt P28566); assay: Competition radioligand binding; settings: for Ki: 3 nM [3H]5-HT
h5-ht1E, sequence (P28566 whole entry): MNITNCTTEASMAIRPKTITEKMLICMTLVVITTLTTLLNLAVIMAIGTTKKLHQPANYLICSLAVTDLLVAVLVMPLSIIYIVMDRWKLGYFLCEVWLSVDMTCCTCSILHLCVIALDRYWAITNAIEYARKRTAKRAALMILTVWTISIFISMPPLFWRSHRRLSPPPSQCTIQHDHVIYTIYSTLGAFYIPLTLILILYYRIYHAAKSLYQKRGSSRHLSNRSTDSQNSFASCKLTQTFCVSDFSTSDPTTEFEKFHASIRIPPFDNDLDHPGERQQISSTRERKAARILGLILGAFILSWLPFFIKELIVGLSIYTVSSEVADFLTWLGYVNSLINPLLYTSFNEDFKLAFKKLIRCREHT

[7] = Disposition: plasma and brain concentrations in mice; format: in vivo, mouse; settings: for Plasma concentration: 30 min
Summary of the method: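 Male 5-HT7−/− and 5-HT7+/+ sibling mice, 10–12 weeks old, got test compound i.p. (10 or 30 mg·kg−1). It was dissolved in ethanol at 10× and diluted in saline just before injection. At 30 min mice were killed by isoflurane overdose; […] and brain were stored at −80 °C. Parent and metabolite were measured in plasma and water brain homogenate (1 g·10 mL−1) by RP-HPLC-UV at 230 nm with internal standard. LLOQ 50 ng·mL−1 or g−1. Ratios on molar basis; 5 mice/group.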

[8] = target: h5-HT6 (Homo sapiens, UniProt P50406); assay: Competition radioligand binding; settings: 0.97 nM [3H]LSD; mean ± S.E.M.
h5-HT6, sequence (P50406 whole entry): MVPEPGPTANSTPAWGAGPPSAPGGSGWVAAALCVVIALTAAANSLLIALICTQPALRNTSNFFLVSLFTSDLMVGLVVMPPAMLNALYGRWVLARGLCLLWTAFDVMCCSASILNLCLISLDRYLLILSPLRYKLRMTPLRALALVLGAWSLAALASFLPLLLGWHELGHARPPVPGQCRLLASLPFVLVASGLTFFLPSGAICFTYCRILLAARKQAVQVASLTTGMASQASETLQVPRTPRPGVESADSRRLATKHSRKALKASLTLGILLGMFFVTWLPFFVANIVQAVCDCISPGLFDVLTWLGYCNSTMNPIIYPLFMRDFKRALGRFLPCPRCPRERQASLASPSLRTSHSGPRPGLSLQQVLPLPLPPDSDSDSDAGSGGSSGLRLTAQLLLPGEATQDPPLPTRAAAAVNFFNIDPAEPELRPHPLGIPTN

[9] = target: T1, r5-HT2C (Rattus norvegicus, UniProt P08909); assay: Competition radioligand binding; settings: 0.5 nM [3H]mesulergine; mean ± S.E.M.
T1 sequence (P08909 33-460): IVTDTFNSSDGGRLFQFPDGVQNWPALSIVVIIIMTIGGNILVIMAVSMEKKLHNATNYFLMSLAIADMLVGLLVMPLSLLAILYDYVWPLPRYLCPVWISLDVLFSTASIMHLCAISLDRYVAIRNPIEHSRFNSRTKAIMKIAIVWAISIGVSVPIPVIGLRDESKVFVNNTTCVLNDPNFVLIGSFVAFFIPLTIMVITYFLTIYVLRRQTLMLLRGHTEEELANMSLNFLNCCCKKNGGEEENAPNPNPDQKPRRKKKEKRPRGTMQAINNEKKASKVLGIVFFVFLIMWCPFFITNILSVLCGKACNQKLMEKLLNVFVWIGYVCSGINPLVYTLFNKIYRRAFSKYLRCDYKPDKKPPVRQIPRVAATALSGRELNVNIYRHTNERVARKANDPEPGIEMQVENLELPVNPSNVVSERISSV

[10] = target: h5-HT2B (Homo sapiens, UniProt P41595); assay: Competition radioligand binding; settings: 1.0 nM [3H]LSD; mean ± S.E.M.
h5-HT2B, sequence (P41595 whole entry): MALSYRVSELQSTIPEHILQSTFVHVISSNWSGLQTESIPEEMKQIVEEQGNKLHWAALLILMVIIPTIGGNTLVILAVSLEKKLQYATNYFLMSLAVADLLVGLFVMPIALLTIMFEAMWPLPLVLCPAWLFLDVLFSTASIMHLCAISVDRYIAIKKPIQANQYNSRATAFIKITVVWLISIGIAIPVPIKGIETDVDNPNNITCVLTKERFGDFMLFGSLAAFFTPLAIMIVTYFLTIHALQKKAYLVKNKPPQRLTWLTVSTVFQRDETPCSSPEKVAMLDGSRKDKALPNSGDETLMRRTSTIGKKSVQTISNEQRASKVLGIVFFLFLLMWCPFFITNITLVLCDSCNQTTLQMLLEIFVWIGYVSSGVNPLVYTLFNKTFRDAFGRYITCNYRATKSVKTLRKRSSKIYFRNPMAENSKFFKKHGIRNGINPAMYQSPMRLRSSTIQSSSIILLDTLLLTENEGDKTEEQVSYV

[11] = target: h5-ht5A (Homo sapiens, UniProt P47898); assay: Competition radioligand binding; settings: for Ki: 0.99 nM [3H]LSD, mean ± S.E.M.
h5-ht5A, sequence (P47898 whole entry): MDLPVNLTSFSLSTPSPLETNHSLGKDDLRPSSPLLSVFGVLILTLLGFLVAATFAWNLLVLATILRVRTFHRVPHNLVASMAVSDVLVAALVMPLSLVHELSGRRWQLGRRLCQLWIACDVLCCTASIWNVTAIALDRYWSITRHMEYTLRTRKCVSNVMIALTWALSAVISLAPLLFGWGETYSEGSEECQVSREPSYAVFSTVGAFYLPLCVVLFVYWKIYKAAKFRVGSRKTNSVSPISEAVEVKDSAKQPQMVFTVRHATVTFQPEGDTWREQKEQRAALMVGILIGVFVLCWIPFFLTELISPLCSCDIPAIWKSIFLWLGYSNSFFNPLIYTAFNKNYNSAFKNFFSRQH

[12] = tested on: 5-HT7^−/− mice; assay: Body temperature regulation in 5-HT7-/- mice; format: in vivo, mouse
[13] = tested on: 5-HT7^+/+ mice; assay: Body temperature regulation in 5-HT7+/+ mice; format: in vivo, mouse
[14] = target: h5-HT2A (Homo sapiens, UniProt P28223); format: binding; settings: 0.5 nM [3H]ketanserin; mean ± S.E.M.
h5-HT2A, sequence (P28223 whole entry): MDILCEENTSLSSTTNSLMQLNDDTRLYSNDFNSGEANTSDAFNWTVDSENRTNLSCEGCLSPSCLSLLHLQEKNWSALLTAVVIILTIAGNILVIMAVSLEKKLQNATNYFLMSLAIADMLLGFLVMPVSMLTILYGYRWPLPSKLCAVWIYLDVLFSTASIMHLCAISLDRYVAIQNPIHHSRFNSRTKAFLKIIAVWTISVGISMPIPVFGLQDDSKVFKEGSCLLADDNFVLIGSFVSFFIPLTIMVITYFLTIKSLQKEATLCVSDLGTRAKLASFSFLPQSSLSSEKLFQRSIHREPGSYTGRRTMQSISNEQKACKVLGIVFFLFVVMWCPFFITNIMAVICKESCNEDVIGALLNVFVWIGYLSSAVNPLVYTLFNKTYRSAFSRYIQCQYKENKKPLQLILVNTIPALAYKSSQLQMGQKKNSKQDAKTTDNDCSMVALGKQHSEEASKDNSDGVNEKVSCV

[15] = target: h5-HT1D (Homo sapiens, UniProt P28221); assay: Competition radioligand binding; settings: 1.4 nM [3H]5-CT; mean ± S.E.M.
h5-HT1D, sequence (P28221 whole entry): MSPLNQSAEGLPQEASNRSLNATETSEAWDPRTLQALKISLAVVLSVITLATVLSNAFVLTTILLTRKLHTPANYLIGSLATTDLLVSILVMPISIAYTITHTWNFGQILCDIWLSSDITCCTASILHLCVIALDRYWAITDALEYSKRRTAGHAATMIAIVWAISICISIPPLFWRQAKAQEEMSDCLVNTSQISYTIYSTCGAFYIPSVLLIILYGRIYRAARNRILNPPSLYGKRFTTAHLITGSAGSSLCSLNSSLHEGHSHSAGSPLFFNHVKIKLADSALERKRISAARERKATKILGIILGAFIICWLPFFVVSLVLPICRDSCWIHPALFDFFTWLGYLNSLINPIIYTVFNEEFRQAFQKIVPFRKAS

[16] = target: T2, h5-HT3 (Homo sapiens, UniProt P46098); assay: Competition radioligand binding; settings: for Ki: 0.29 nM [3H]LY278584, mean ± S.E.M.
T2 sequence (P46098 24-478): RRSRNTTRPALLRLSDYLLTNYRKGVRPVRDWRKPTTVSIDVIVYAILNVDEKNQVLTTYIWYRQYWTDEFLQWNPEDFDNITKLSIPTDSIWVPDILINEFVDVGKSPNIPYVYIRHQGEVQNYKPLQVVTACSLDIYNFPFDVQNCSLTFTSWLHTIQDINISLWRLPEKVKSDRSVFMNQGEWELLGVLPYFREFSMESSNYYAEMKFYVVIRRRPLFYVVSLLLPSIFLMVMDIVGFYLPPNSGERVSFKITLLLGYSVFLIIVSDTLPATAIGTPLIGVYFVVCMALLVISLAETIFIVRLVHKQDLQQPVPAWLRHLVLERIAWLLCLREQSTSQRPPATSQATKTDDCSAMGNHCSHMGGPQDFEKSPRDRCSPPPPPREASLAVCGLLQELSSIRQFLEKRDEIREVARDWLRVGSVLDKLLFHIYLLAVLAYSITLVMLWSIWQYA

[17] = target: hSERT (Homo sapiens, UniProt P31645); assay: Competition radioligand binding; settings: 0.79 nM [3H]citalopram; mean ± S.E.M.
hSERT, sequence (P31645 whole entry): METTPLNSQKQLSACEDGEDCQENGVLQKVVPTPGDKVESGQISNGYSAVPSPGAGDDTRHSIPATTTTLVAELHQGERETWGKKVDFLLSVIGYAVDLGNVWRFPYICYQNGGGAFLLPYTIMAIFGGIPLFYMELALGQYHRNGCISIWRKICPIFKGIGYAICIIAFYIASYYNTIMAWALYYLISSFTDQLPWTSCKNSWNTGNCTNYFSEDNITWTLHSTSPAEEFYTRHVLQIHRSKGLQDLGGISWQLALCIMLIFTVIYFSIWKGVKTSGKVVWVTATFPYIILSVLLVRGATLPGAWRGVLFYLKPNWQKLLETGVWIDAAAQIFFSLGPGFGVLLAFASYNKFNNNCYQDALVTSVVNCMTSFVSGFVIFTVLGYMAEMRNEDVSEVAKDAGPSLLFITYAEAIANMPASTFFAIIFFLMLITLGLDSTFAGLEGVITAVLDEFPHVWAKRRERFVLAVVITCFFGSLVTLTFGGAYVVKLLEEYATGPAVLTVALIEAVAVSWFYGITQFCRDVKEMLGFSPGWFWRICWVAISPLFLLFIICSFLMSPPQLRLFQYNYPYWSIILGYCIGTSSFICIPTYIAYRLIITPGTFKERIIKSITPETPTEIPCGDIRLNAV

[18] = target: rat cloned 5-HT7 receptors; settings: cited from earlier work
[19] = target: T3, h5-HT1A (Homo sapiens, UniProt P08908); assay: Competition radioligand binding
T3 sequence (P08908 1-422): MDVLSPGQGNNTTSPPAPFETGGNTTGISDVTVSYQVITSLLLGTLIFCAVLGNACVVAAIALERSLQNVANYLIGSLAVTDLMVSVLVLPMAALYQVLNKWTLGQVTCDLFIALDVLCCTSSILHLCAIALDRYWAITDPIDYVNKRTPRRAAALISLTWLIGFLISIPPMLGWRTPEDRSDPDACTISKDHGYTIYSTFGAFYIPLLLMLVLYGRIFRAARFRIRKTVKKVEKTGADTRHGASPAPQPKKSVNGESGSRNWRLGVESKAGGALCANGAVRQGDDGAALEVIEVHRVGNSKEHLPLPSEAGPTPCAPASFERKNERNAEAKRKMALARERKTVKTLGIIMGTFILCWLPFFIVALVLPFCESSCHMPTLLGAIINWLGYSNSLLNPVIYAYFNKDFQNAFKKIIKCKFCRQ

[20] = target: h5-HT7 (Homo sapiens, UniProt P34969); assay: Competition radioligand binding
h5-HT7, sequence (P34969 whole entry): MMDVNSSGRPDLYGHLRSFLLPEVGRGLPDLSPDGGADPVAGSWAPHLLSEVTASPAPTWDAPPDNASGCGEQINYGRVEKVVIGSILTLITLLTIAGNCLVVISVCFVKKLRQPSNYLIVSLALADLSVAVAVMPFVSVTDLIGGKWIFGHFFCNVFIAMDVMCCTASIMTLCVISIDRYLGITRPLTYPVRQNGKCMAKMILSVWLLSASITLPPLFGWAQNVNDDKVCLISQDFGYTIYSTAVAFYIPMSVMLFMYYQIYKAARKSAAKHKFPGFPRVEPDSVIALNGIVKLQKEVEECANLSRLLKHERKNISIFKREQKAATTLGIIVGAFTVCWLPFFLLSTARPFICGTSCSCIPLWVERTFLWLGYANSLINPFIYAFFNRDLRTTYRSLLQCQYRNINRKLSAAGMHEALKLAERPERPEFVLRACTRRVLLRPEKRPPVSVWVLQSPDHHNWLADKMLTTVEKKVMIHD

[21] = cited from earlier work
[22] = 3, 10, and 30 mg/kg i.p., wild-type mice
[23] = 0.5 nM [3H]8-OH-DPAT, mean ± S.E.M.

h5-HT1B, sequence (P28222 whole entry): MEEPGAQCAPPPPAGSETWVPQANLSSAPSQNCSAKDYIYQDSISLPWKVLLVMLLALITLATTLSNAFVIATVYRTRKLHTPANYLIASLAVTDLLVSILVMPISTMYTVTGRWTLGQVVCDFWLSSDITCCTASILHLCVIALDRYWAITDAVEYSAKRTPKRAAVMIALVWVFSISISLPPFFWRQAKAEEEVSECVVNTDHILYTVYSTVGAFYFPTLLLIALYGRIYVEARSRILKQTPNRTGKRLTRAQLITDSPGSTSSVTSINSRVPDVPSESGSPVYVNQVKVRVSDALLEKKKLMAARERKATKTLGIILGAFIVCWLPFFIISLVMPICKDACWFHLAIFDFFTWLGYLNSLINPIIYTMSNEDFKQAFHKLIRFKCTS

SMILES: CCCN(CCC)C1CCc2cccc(O)c2C1 (centres unmarked) [8-OH-DPAT, 8-hydroxy-N,N-dipropylaminotetraline]
- Ki [1]: 0.467 µM
- Ki [2]: 0.0038 µM

SMILES: N#Cc1ccc(CNC(=O)CCCCCN2CCN(c3ccccc3-c3ccccc3)CC2)cc1 [LP-211, N-(4-cyanophenylmethyl)-4-(2-diphenyl)-1-piperazinehexanamide]
- Ki [3]: 0.215 ± 0.01 µM
- visible adverse effects apart from the hypothermia [5]: did not induce any visible adverse effects
- binding at 5-HT1E receptors [6]: did not significantly bind
- Ki [6]: > 10 µM
- Ki [8]: 1.57 ± 0.193 µM
- Ki [9]: 0.091 ± 0.009 µM
- Ki [10]: 0.067 ± 0.01 µM
- Ki [11]: 0.178 ± 0.026 µM
- effect on body temperature ([12]; 3 mg/kg i.p.): did not alter body temperature
- effect on body temperature ([12]; 10 mg/kg i.p.): but not in 5-HT7^−/− mice
- effect on body temperature ([12]; 30 mg/kg i.p.): significant, but less pronounced, effect on peak change
- effect on body temperature ([13]; 3 mg/kg i.p., 5-HT7+/+ mice): did not alter body temperature
- effect on body temperature ([13]; 10 mg/kg i.p., 5-HT7+/+ mice): had a peak effect
- effect on body temperature ([13]; 30 mg/kg i.p., 5-HT7+/+ mice, peak change and overall change): significant effect
- effect on body temperature [13, 22]: dose-dependently reduced body temperature
- time of peak effect on body temperature after the injection [13, 22]: 15 to 30 min
- Ki [14]: 0.626 ± 0.141 µM
- Ki [15]: 0.394 ± 0.074 µM
- binding at 5-HT3 receptors [16]: did not significantly bind
- Ki [16]: > 10 µM
- Ki [17]: 0.812 ± 0.156 µM
- Ki [18]: 0.00058 µM
- Ki [19, 23]: 0.379 ± 0.118 µM

SMILES: CC[C@@H](CO)NC(=O)[C@@H]1C=C2c3cccc4c3c(cn4C)C[C@H]2N(C)C1 [Methysergide, reference compound]
- Ki [19]: 0.038 µM

SMILES: c1ccc(-c2ccccc2N2CCNCC2)cc1 [RA-7, 1-(2-diphenyl)piperazine]
- Ki [3]: 1.02 ± 0.121 µM
- visible adverse effects apart from the hypothermia [5]: did not induce any visible adverse effects
- Ki [6]: > 10 µM
- metabolite in plasma and brain ([7]; 30 min after the lowest dose of LP-211, 5-HT7-/- and 5-HT7+/+ mice): undetectable
- Ki [8]: 0.596 ± 0.07 µM
- Ki [9]: 0.171 ± 0.014 µM
- Ki [10]: 0.178 ± 0.019 µM
- Ki [11]: 0.076 ± 0.014 µM
- selectivity for 5-HT7 over 5-HT5A ([11]; from Ki values): 54 fold
- effect on body temperature ([13]; 3 mg/kg i.p., genotype not given): slight but significant hyperthermic effect
- effect on body temperature ([13]; 10 mg/kg i.p., 5-HT7+/+ mice): induced hypothermia to small degree that reached significance for overall change
- Ki [14]: 1.19 ± 0.288 µM
- Ki [15]: 0.302 ± 0.039 µM
- Ki ([20]; 1.1 nM [3H]LSD, mean ± S.E.M.): 0.0014 ± 0.0002 µM
- Ki at human 5-HT7 lower than the corresponding value for the parent compound ([20]; RA-7 vs LP-211): approximately 10 fold
- selectivity for 5-HT7 over a range of 5-HT receptor subtypes and SERT ([20]; from Ki values): > 54 fold
- Ki [16]: 0.228 ± 0.034 µM
- mean metabolite-to-parent compound ratio in mouse brain, molar basis [21]: about 2
- Ki [17]: 0.439 ± 0.041 µM
- Ki [19, 23]: 0.099 ± 0.022 µM
- selectivity for 5-HT7 over 5-HT1A ([19]; from Ki values): 71 fold

SMILES: CC1CCN(CC[C@H]2CCCN2S(=O)(=O)c2cccc(O)c2)CC1 [SB-269970, (2R)-1-[(3-hydroxyphenyl)sulfonyl]-2-[2-(4-methyl-1-piperidinyl)ethyl]pyrrolidine, reference compound]
- reversal of the LP-211 effect in guinea pig ileum [4]: reversed
- effect of the antagonist itself on body temperature ([13]; 10 mg/kg i.p., genotype not given): no effect on body temperature
- antagonism of the effect of LP-211 (30 mg/kg) on body temperature ([13]; antagonist 10 mg/kg i.p., 30 min prior to LP-211): blocked the effect of LP-211
